Experiments:
[1] = target: Caspase-8 (Homo sapiens, UniProt Q14790); assay: Inhibition of human recombinant caspase-8 using Ac-IETD-AMC as substrate at Km after 20 mins by fluorescence assay
Outline: (§1)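 Human recombinant caspases in pH 7.4 HEPES buffer (100 mM NaCl, 0.1% CHAPS, 1 mM EDTA, 10% glycerol, 10 mM DTT), each with its own AMC substrate at a final concentration equal to its Km. Compounds tested at 10 000–0.04 nM in 1% DMSO. Enzyme level is set to convert under 20% of substrate in 20 min, or 2 h depending on activity, at room temperature. AMC read at 340/450 nm; IC50 from a four-parameter logistic fit.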

[2] = target: T1, Caspase-6 (Homo sapiens, UniProt P55212); assay: Inhibition of human recombinant caspase-6 using Ac-VEID-AMC as substrate at Km after 20 mins by fluorescence assay; outline: as §1
T1 sequence (P55212 whole entry): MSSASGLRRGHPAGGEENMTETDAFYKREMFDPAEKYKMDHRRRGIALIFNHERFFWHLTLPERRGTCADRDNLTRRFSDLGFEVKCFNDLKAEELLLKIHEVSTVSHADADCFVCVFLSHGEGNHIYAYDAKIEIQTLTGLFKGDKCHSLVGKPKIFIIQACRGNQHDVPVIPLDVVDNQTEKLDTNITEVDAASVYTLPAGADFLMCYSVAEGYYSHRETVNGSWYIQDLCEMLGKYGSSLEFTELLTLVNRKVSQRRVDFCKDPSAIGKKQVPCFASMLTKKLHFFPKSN

[3] = Cmax in mouse dermis at 0.1 umol/cm'2 administered topically; type: ADME, tissue-based; details: topical or ocular
Outline: (§2)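 Mouse PK after one topical application of 0.1 μmol/cm², given as a 10 mM solution in PG/EtOH 3/7. Cmax is reported in μM for dermis and for plasma.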

[4] = target: T2, Caspase-1 (Homo sapiens, UniProt P29466); assay: Inhibition of caspase-1 in human monocyte-derived macrophages assessed as decrease in LPS-induced IL-1beta secretion after 24 hrs by sandwich immunoassay
T2 sequence (P29466 whole entry): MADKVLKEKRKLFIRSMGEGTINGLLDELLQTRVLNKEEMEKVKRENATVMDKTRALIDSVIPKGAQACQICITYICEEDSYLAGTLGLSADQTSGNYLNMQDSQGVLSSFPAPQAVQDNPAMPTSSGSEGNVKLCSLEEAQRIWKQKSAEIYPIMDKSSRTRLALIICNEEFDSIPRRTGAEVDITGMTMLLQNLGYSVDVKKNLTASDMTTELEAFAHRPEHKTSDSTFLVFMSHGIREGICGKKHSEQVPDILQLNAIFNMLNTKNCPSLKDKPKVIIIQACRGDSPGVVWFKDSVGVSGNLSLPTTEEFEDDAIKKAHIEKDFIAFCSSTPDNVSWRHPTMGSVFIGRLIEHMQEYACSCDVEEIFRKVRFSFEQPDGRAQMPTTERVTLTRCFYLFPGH
Outline: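 Cryopreserved human peripheral blood monocytes are cultured 10 days at 37 °C in RPMI with 10% heat-inactivated FBS and 100 ng/mL GM-CSF to give M1 macrophages. Cells are then stimulated with LPS 10 µg/mL plus IFNγ 20 ng/mL and treated with compound serial dilutions (10000–0.04 nM, 0.1% DMSO).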

[5] = target: T3, Caspase-5 (Homo sapiens, UniProt P51878); assay: Inhibition of human recombinant caspase-5 using AC-WEHD-AMC as substrate at Km after 20 mins by fluorescence assay; outline: as §1
T3 sequence (P51878 whole entry): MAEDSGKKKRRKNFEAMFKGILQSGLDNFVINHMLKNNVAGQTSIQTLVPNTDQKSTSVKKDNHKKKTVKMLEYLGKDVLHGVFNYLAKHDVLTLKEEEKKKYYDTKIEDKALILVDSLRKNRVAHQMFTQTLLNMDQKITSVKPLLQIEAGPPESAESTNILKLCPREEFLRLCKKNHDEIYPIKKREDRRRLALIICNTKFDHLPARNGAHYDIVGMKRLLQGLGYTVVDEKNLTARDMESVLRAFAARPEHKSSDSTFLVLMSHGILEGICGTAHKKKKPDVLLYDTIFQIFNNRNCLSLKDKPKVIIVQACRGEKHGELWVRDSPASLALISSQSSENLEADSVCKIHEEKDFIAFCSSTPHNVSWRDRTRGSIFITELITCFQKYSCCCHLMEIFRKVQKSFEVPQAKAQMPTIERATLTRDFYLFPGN

[6] = target: T4, Caspase-3 (Homo sapiens, UniProt P42574); assay: Inhibition of human recombinant caspase-3 using Ac-DEVD-AMC as substrate at Km after 20 mins by fluorescence assay; outline: as §1
T4 sequence (P42574 whole entry): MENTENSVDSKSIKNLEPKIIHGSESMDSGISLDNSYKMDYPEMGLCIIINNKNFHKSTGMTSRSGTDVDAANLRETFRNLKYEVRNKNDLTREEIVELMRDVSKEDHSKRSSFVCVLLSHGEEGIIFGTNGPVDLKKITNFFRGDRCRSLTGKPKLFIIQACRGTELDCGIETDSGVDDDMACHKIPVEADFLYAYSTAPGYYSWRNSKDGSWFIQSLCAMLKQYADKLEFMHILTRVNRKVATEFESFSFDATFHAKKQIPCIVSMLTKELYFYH

[7] = Chemical stability in 96% ethanol assessed as parent compound recovery at 23 degC after 3 months; type: physicochemical; details: read-out: Drug recovery
Outline: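 Compounds bearing the aspartyl aldehyde warhead are held in 96% ethanol at 23 °C and assayed as percent of parent compound recovered. Readings taken after 4 weeks are projected to 12 weeks with best-fit kinetic-order equations. Tautomers and potential stereoisomers are counted as parent.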

[8] = Intrinsic clearance in human hepatocytes assessed per 10^6 cells; type: ADME, cell-based, Hepatocyte; details: read-out: CLH
[9] = Cmax in mouse plasma at 0.1 umol/cm'2 administered topically; details: topical or ocular; outline: as §2
[10] = target: T2, Caspase-1; assay: Inhibition of human recombinant caspase-1 using AC-WEHD-AMC as substrate at Km after 20 mins by fluorescence assay; details: read-out: IC50
[11] = target: T2, Caspase-1; assay: Inhibition of caspase-1 in human THP1 cells assessed as decrease in LPS-induced IL-1beta secretion after overnight incubation by sandwich immunoassay; type: cell-based
[12] = Phototoxicity in NHEK assessed as decrease in cell viability after 24 hrs in presence of UV light by neutral red uptake assay; details: human
Outline: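 Keratinocyte neutral red uptake assay adapted from the OECD 432 3T3 NRU test. Cells are irradiated with a simulated daily UV dose of 6 J/cm², and viability is read after 24 h exposure to compound.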

[13] = Drug uptake in human dermis at 0.2 umol/cm'2 administered topically; type: ADME, tissue-based; details: topical_or_ocular, read-out: Drug uptake
Outline: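 Cryogenically preserved human skin explant given one topical application of 0.2 μmol/cm² from a 40 mM PG/EtOH 3/7 solution. Dermis concentration is reported in μM.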

[14] = target: T5, Caspase-7 (Homo sapiens, UniProt P55210); assay: Inhibition of human recombinant caspase-7 using Ac-DEVD-AMC as substrate at Km after 20 mins by fluorescence assay; outline: as §1
T5 sequence (P55210 whole entry): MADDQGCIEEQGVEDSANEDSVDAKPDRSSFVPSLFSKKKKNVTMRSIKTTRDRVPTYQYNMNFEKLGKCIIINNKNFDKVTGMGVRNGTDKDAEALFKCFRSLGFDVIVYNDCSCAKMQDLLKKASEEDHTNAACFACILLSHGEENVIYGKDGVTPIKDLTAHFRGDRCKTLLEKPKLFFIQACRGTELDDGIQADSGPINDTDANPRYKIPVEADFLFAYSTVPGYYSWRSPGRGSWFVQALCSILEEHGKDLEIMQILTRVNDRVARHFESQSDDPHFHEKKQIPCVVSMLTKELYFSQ

[15] = Lipophilicity, log D of the compound at pH 6.5 by chromatographic method; type: physicochemical; details: buffer
Outline: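 Chromatographic lipophilicity at pH 6.5, converted to ChromLogD = CHI × 0.0857 − 2.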

Caspase-8, sequence (Q14790 217-374 limits assumed): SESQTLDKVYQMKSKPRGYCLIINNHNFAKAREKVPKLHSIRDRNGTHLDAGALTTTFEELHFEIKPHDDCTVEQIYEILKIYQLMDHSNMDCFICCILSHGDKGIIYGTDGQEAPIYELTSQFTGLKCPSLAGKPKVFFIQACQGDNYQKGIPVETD
Caspase-8, sequence (Q14790 385-479 limits assumed): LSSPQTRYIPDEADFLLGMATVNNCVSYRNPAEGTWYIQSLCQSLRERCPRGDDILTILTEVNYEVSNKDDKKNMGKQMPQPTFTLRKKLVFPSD

Question: With `Cc1cc(Nc2ccc3ccccc3c2)ccc1C(=O)Nc1cn(C(C)C)c(=O)n(C2(C(=O)N[C@H]3CC(=O)OC3O)CC2)c1=O` (stereo not given in full) as the molecule, how does the IC50 [1] read?
Answer: > 10 µM

Question: And the IC50 [2]?
Answer: > 10 µM

Question: What about the Cmax [3] of the same molecule?
Answer: 4.2 µM

Question: What about the IC50 [4] of the same molecule?
Answer: 0.16 µM

Question: And the IC50 [5]?
Answer: 2.98 µM

Question: What about the IC50 [6] of the same molecule?
Answer: > 10 µM

Question: What about the remaining at 2191.5 h [7] of the same molecule?
Answer: 100%

Question: What about the hepatocyte CLint [8] of the same molecule?
Answer: 9.8 µL/min/1e6 cells

Question: And the Cmax [9]?
Answer: 0.0013 µM

Question: What about the IC50 [10] of the same molecule?
Answer: 0.0098 µM

Question: What about the IC50 [11] of the same molecule?
Answer: 0.038 µM

Question: What about the Activity [12] of the same molecule?
Answer: Non-Toxic

Question: What about the concentration [13] of the same molecule?
Answer: 4.5 µM

Question: And the IC50 [14]?
Answer: > 10 µM

Question: What about the chromatographic logD [15] of the same molecule?
Answer: 3.7

Source: ChEMBL document CHEMBL4177758, “Rational Drug Design of Topically Administered Caspase 1 Inhibitors for the Treatment of Inflammatory Acne” (J Med Chem, 2018)
